According to paper PMC10795035 (ACS Omega, 2024):

What was measured:
[1] = test system: U87MG cells; experiment: XTT cytotoxicity assay; assay type: cell-based, Human; details: for cytotoxicity on U87MG cells at 24 h: XTT assay, 24 h exposure, 5-160 nM, n = 4
How it was run: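 U87MG cells were kept in EMEM with 10% FBS and 1% penicillin–streptomycin at 37 °C, 5% CO2. Cells were seeded at 1 × 10^4/well and treated after 24 h with 5–160 nM test compound at 37 °C. At 24 and 72 h, XTT with electron coupling reagent was added for 3 h, then A450 was read. Values were normalized to untreated cells. Controls were 0.05% DMSO and medium. Mean ± SD, n = 4. IC50 from concentration–response curve fit.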

[2] = test system: U87MG cells with transferrin receptors blocked by excess T7-PEG4-N3; experiment: T7 competition assay: transferrin receptor blocking studies; assay type: cell-based; details: Homo sapiens, U-87 MG, read-out: IC50 at 72 h in TfR-blocked U87MG cells
How it was run: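 U87MG cells were seeded at 1 × 10^4/well and grown 24 h. Medium was replaced with medium containing a 10-fold molar excess of azido-PEG4-T7 peptide relative to conjugate for 1 h. Cells were then exposed to 5–160 nM test compound. Controls were medium, 0.05% DMSO and peptide alone. XTT read-out at 72 h, A450 relative to controls, n = 4. IC50 from concentration–response curve fit.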

[3] = cited from earlier work
[4] = Stability in phosphate buffer saline pH 7.4; assay type: physicochemical; details: PBS pH 7.4 with 2% DMSO, 196 μM conjugate, 37 °C, 0-24 h, HPLC, n = 3
How it was run: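 Conjugate in PBS pH 7.4 with 2% DMSO, 196 μM final, held at 37 °C. Aliquots were withdrawn at time points over 0–24 h and analysed by HPLC. Results were plotted as areas of intact conjugate and of released free drug over time (n = 3).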

[5] = Control incubation in enzyme-free reaction buffer pH 6.0; assay type: physicochemical; details: enzyme free buffer pH 6.0, 37 °C, 24 h, 183 μM conjugate, RP-HPLC, n = 3
How it was run: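 Enzyme-free control run alongside the cathepsin B cleavage assay. Reaction buffer was 150 mM sodium acetate, 12 mM EDTA and 24 mM DTT, pH 6.0. Conjugate was added from a DMSO stock to 183 μM final and incubated at 37 °C. Aliquots were taken over 0–24 h for RP-HPLC. Peak areas at the retention times of pure drug and conjugate tracked conjugate loss and free drug appearance.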

[6] = test system: TfR; details: cited from earlier work

Row | IC50 [2] [nM] | Compound | IC50 ([1]; Homo sapiens, U-87 MG, 72 h, read-out: IC50 on U87MG cells at 72 h) [nM] | cytotoxicity on U87MG cells at 24 h [1] | potency compared to irinotecan [3] | stability in phosphate-buffered saline [4] | release of free SN-38 in enzyme free buffer [5] | binding affinity for TfR relative to Tf [6]
1 | 27.6 | CCc1c2c(nc3ccc(O)cc13)-c1cc3c(c(=O)n1C2)COC(=O)[C@]3(O)CC [SN-38, 7-Ethyl-10-hydroxycamptothecin] | 26.4 | did not exert pronounced cytotoxicity | 100–1000 times | – | – | –
2 | – | CCc1c2c(nc3ccc(OCc4ccc(NC(=O)[C@H](C)NC(=O)[C@@H](NC(=O)CCCCCNC(=O)COCCOCCOCCNC(=O)CCCCC(=O)N5Cc6ccccc6-c6c(nnn6CCOCCOCCOCCOCCC(=O)N[C@@H](Cc6c[nH]cn6)C(=O)N[C@@H](C)C(=O)N[C@H](C(=O)N[C@@H](Cc6ccc(O)cc6)C(=O)N6CCC[C@H]6C(=O)N[C@@H](CCCNC(=N)N)C(=O)N[C@@H](Cc6c[nH]cn6)C(=O)O)[C@@H](C)CC)-c6ccccc65)C(C)C)cc4)cc13)-c1cc3c(c(=O)n1C2)COC(=O)[C@]3(O)CC [Compound T7-SN-38] | – | did not exert pronounced cytotoxicity | – | very minimal decomposition or cleavage | No free SN-38 was observed | –
3 | – | His-Ala-Ile-Tyr-Pro-Arg-His [T7 peptide] | – | – | – | – | – | comparable to that of Tf
